Data published in publication PMC9016318 (Cancer Research and Treatment : Official Journal of Korean …, 2021).
No end group written: not given here.

What was measured:
Cal27 cells = assay: CCK-8 cytotoxicity, Cal27 cells; format: cell-based, human; details: CCK-8, 64 μM, 24 hours
How it was run: (§1)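 Cells were seeded in 96-well plates and cultured 24 h: Jurkat T at 4,000/well, Cal27 at 2,000/well. Test peptide was added at 1–64 μM for 24 h, then CCK-8 for 2 h, and absorbance was read at 450. Viability % = (sample − no-cell baseline with peptide)/(untreated control − no-cell blank) × 100. Data are mean±standard error of three separate experiments.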

Jurkat T cells = assay: CCK-8 cytotoxicity, Jurkat T cells; format: cell-based, human; details: CCK-8, 64 μM, 24 hours
How it was run: as §1

ICIK cells = assay: CCK-8 cytotoxicity, ICIK cells; format: cell-based, human; details: CCK-8, 64 μM, 24 hours
How it was run: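 ICIK cells were human blood PBMCs, Ficoll-separated, held overnight at 4°C on anti-CD3 (OKT3, 10 μg/mL) coated dishes, then grown 10 days in RPMI 1640/10% FBS with IFN-γ 2000 U/mL and IL-2 10 ng/mL. They were seeded at 4,000/well and cultured 24 h. Test peptide at 1–64 μM was added for 24 h, then CCK-8 for 2 h, and absorbance read at 450. Viability was blank/baseline-corrected against untreated wells.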

[1] = target: human recombinant PD-1 protein (human, UniProt Q15116); assay: SPR
human recombinant PD-1 protein, sequence (Q15116 25-170): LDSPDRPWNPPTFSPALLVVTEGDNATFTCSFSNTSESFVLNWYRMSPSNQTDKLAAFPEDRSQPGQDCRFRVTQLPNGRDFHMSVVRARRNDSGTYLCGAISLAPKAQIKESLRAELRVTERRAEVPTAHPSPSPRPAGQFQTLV

| Molecule | cytotoxicity to stimulated Cal27 cells (Cal27 cells) | cytotoxicity to Jurkat T cells (Jurkat T cells) | cytotoxicity to ICIK cells (ICIK cells) | Kd [1] [µM] |
| --- | --- | --- | --- | --- |
| SRLKEIANSPTQFWRMVARNTLGNGAKQSLNIEHARL [nABP284] | not directly cytotoxic | not directly cytotoxic | not directly cytotoxic | – |
| SRLKEIANSPTQFWRMVARNTLGNGAKQSLNIEHARL [nABP284] | – | – | – | 11.8 |
